≈ marks a conversion by molar mass, not a printed value. Calls of active or inactive are those of the source. The rule behind the calls is not given here.
Legend:
[1] = target: T1, N-lysine methyltransferase SMYD2 (Homo sapiens, UniProt Q9NRG4); assay: Inhibition of SMYD2 (unknown origin)
[2] = Unbound fraction in human plasma by equilibrium dialysis; format: ADME, cell-free
Method in brief: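 Human plasma, compound added from DMSO stock; fraction unbound (fu%) by equilibrium dialysis.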

[3] = target: T1, N-lysine methyltransferase SMYD2; assay: Inhibition of SMYD2 (unknown origin) expressed in human U2OS cells assessed as reduction in monomethylated p53 levels incubated for 24 hrs by immunofluorescence assay; format: cell-based
Method in brief: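 U2OS plated 8,000 cells/well, transfected (Fugene) with FLAG-tagged wild-type SMYD2 construct. Compound from DMSO in media (final DMSO 0.2%), 24 h. Cells PFA-fixed, stained with anti-FLAG (1:800), polyclonal anti-monomethyl p53 K370 peptide antibody (1:1000) and DAPI, then imaged. IC50 from fluorescent intensity per cell for methylation; DAPI count gave the cell-count IC50.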

[4] = Intrinsic clearance in human liver microsomes; format: ADME, Microsome; details: read-out: CLH
[5] = Solubility of compound in 0.1 M phosphate buffer at pH 7.4 at 25 degC after 24 hrs; format: physicochemical
Method in brief: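 Solid sample shaken 24 h in 0.1 M phosphate buffer, pH 7.4, 25 °C.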

RKO = assay: Antiproliferative activity against human RKO cells assessed as reduction in cell viability at 0.03 to 30 uM incubated for 72 hrs by Alamar blue based assay; format: functional; details: dose 0.03-30 µM
Method in brief: (§1)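 Matched p53 wild-type/deficient pairs (HCT116 p53+/+ and p53-/-; RKO-neo and RKO-E6a) seeded in triplicate, attached overnight. Media replaced with DMSO control or compound media, 0.03 to 30 µM, 72 h. Viability read as fluorescence after AlamarBlue incubation. Triplicate in two separate experiments; mean ±SEM.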

RKOE6 = assay: Antiproliferative activity against human RKOE6 cells assessed as reduction in cell viability at 0.03 to 30 uM incubated for 72 hrs by Alamar blue based assay; format: functional; details: dose 0.03-30 µM; method in brief: as §1
HCT-116 [6] = assay: Antiproliferative activity against human HCT-116 cells deficient in p53 gene assessed as reduction in cell viability at 0.03 to 30 uM incubated for 72 hrs by Alamar blue based assay; format: functional; details: dose 0.03-30 µM; method in brief: as §1
[7] = target: T1, N-lysine methyltransferase SMYD2; assay: Ratio of IC50 for SMYD2 (unknown origin) to IC50 for inhibition of SMYD2 (unknown origin) expressed in human U2OS cells; format: cell-based
HCT-116 [8] = assay: Antiproliferative activity against human HCT-116 cells contains wild-type p53 gene assessed as reduction in cell viability at 0.03 to 30 uM incubated for 72 hrs by Alamar blue based assay; format: functional; details: dose 0.03-30 µM; method in brief: as §1
[9] = target: T1, N-lysine methyltransferase SMYD2; assay: Binding affinity to SMYD2 (unknown origin) by ITC assay
Method in brief: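 Microcal ITC at 23 °C in 25 mM Tris pH 8.5, 50 mM NaCl, 2% DMSO. Cell held ~15 µM SMYD2; syringe 200 µM compound. Eight 4 µL injections gave a final compound:protein molar ratio of ~1.4:1.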

[10] = Intrinsic clearance in human liver microsomes; details: read-out: CLH
[11] = Distribution coefficient, logD of compound; format: physicochemical; details: octanol/water

T1 sequence (Q9NRG4 whole entry): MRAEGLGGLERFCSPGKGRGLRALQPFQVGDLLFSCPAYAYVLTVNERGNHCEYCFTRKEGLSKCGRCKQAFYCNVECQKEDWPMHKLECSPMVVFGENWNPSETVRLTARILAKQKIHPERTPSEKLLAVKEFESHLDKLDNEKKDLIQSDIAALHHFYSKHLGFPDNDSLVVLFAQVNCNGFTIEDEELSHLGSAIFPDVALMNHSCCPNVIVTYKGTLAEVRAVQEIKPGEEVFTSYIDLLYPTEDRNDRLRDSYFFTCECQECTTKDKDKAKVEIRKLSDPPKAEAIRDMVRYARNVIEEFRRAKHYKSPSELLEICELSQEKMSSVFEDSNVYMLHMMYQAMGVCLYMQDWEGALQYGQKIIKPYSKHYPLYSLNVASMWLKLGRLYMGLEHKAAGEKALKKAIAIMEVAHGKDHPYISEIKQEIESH

| SMILES | IC50 [1] [nM] | fraction unbound [2] | EC50 [3] [nM] | solubility at 24 h [5] [µM] | also measured |
| --- | --- | --- | --- | --- | --- |
| Cc1ccccc1-c1cc(C(=O)NCCCN2CCC(N3CCCCC3)CC2)c2cn[nH]c2n1 | 19600 | – | – | – | – |
| O=C(NCCCN1CCCC1)c1cccc(-c2ccccc2N2CCN(CCc3ccc(Cl)c(Cl)c3)CC2)c1 | 165 | < 0.01 | 3230 | 34 (≈ 19.2 µg/mL) | microsomal CLint [4]: 68 µL/min/mg |
| O=C(NCCCN1CCCC1)c1cccc(-c2ccccc2N2CCN(CCc3ccccc3)CC2)c1 | 339 | 0.08 | 4910 | 851 (≈ 423 µg/mL) | microsomal CLint [4]: 30 µL/min/mg |
| Cc1ccccc1-c1cc(C(=O)NCCCN2CCOCC2)c2cn[nH]c2n1 | 41300 | – | – | – | – |
| CN(CCCN1CCCC1)C(=O)c1cc(-c2ccccc2Br)nc2[nH]ncc12 | 7300 | – | – | – | – |
| O=C(NCCCN1CCCC1)c1cncc(-c2ccccc2N2CCN(CCc3c[nH]c4ccccc34)CC2)c1 | 17 | 0.17 | 1020 | 858 (≈ 461 µg/mL) | Activity (RKO): Active; Activity (RKOE6): Active; Activity (HCT-116 [6]): Active; IC50 [3]: 2430 nM; Ratio IC50 [7]: > 2; Activity (HCT-116 [8]): Active |
| N#Cc1cc(C(=O)NCCCN2CCCC2)cc(-c2ccccc2N2CCN(CCc3c[nH]c4ccccc34)CC2)c1 | 28 | 0.038 | 270 | 396 (≈ 222 µg/mL) | microsomal CLint [4]: 21 µL/min/mg |
| Cc1ccccc1-c1cc(C(=O)N2CCC(N3CCCCC3)CC2)c2cn[nH]c2n1 | 16900 | – | – | – | – |
| COc1cccc(CCN2CCN(c3ccccc3-c3cc(C#N)cc(C(=O)NCCCN4CCCC4)c3)CC2)c1 | 59 | 0.073 | 2690 | 602 (≈ 332 µg/mL) | microsomal CLint [4]: 74 µL/min/mg |
| Cc1ccccc1-c1cc(C#N)cc(C(=O)NCCCN2CCCC2)c1 | 7300 | – | – | – | – |
| COc1ccc(CCN2CCN(c3ccccc3-c3cc(C(=O)NCCCN4CCCC4)ccn3)CC2)cc1 | 1050 | 0.34 | 2440 | > 1000 | – |
| CNCCCNC(=O)c1cc(-c2ccccc2C)nc2[nH]ncc12 | > 83000 | – | – | – | – |
| NCC1(C(=O)Nc2ccc(Cl)cc2)CCN(c2ncnc3[nH]nc(C4CC4)c23)CC1 | – | – | – | – | Activity [9]: Active |
| Cc1ccccc1-c1cc(C(=O)NCCCN2CCCC2)c2c(C)n[nH]c2n1 | 8900 | – | – | – | – |
| O=C(NCCCN1CCCC1)c1cc(-c2ccccc2Cl)nc2[nH]ncc12 | 8000 | – | – | – | – |
| Cc1ccccc1-c1cc(C(=O)NCCCN2CCCCC2)c2cn[nH]c2n1 | 13500 | – | – | – | – |
| O=C(NCCCN1CCCC1)c1cccc(-c2ccccc2N2CCN(CCc3c[nH]c4ccccc34)CC2)c1 | 41 | 0.033 | 3460 | 246 (≈ 132 µg/mL) | microsomal CLint [4]: 16 µL/min/mg |
| O=C(NCCCN1CCCC1)c1cc(-c2ccccc2F)nc2[nH]ncc12 | 16800 | – | – | – | – |
| Cc1cccc(CCN2CCN(c3ccccc3-c3cc(C#N)cc(C(=O)NCCCN4CCCC4)c3)CC2)c1 | 31 | 0.023 | 1210 | 588 (≈ 315 µg/mL) | microsomal CLint [4]: 43 µL/min/mg |
| CNc1cc(C(=O)NCCCN2CCCC2)cc(-c2ccccc2C)n1 | 17700 | – | – | – | – |
| O=C(NCCCN1CCCC1)c1ccnc(-c2ccccc2N2CCN(CCc3c[nH]c4ccccc34)CC2)c1 | 62 | 0.34 | 5610 | 923 (≈ 495 µg/mL) | – |
| O=C(NCCCN1CCCC1)c1cncc(-c2ccccc2OC2CN(CCc3ccc(Cl)c(Cl)c3)C2)c1 | 12 | 0.11 | > 24000 | > 1000 | microsomal CLint [10]: 33.5 µL/min/mg; logD [11]: 2.4 |
| O=C(NCCCN1CCCC1)c1ccnc(-c2ccccc2N2CCN(CCc3ccc(Cl)cc3)CC2)c1 | 305 | 0.13 | 1620 | > 1000 | – |

| SMILES | IC50 [1] [nM] | fraction unbound [2] | EC50 [3] [nM] | solubility at 24 h [5] [µM] | also measured |
| --- | --- | --- | --- | --- | --- |
| COc1cccc(CCN2CCN(c3ccccc3-c3cccc(C(=O)NCCCN4CCCC4)c3)CC2)c1 | 273 | 0.1 | 3500 | 815 (≈ 429 µg/mL) | microsomal CLint [4]: 36 µL/min/mg |
| COc1cccc(CNC2CCN(c3ccccc3-c3cncc(C(=O)NCCCN4CCCC4)c3)CC2)c1 | 39 | 0.14 | 5760 | 915 (≈ 483 µg/mL) | microsomal CLint [10]: 28 µL/min/mg; logD [11]: 1.9 |
| Cc1ccccc1-c1cc(C(=O)NCCCN2CCCC2)c2cn[nH]c2n1 | 5600 | 0.43 | – | > 1000 | microsomal CLint [10]: 92 µL/min/mg; Kd [9]: 1730 nM; logD [11]: 1.19 |
| COc1cccc(CCN2CCN(c3ccccc3-c3cc(C(=O)NCCCN4CCCC4)ccn3)CC2)c1 | 440 | 0.41 | 1220 | > 1000 | – |
| Cc1ccccc1-c1cc(C(=O)NCC(O)CN2CCCC2)c2cn[nH]c2n1 (stereo not drawn) | 12100 | – | – | – | – |
| O=C(NCCCN1CCCC1)c1cncc(-c2ccccc2N2CCN(CCc3ccc(Cl)c(Cl)c3)CC2)c1 | 38 | 0.011 | 450 | 393 (≈ 223 µg/mL) | – |
| COc1cc(C(=O)NCCCN2CCCC2)cc(-c2ccccc2C)n1 | 9900 | – | – | – | – |
| O=C(NCCCN1CCCC1)c1ccnc(-c2ccccc2N2CCN(CCc3ccc(Cl)c(Cl)c3)CC2)c1 | 120 | 0.014 | 5570 | 790 (≈ 448 µg/mL) | – |
| Cc1ccccc1-c1cccc(C(=O)NCCCN2CCCC2)c1 | 17400 | – | – | – | – |
| COc1ccccc1-c1cc(C(=O)NCCCN2CCCC2)c2cn[nH]c2n1 | 14500 | – | – | – | – |
| Cc1ccccc1-c1cc(C(=O)NCCCN2CCCC2)ccn1 | 8800 | – | – | – | – |
| N#Cc1cc(C(=O)NCCCN2CCCC2)cc(-c2ccccc2N2CCN(CCc3ccc(Cl)c(Cl)c3)CC2)c1 | 138 | < 0.01 | 425 | 34 (≈ 20.1 µg/mL) | Activity (RKO): Active; Activity (RKOE6): Active; Activity (HCT-116 [6]): Active; IC50 [3]: 670 nM; Ratio IC50 [7]: > 2; microsomal CLint [4]: 73 µL/min/mg; Activity (HCT-116 [8]): Active |
| COc1cc(C(=O)NCCCN2CCCC2)cc(-c2ccccc2C)c1 | 22100 | – | – | – | – |
| Cc1cccc(CCN2CCN(c3ccccc3-c3cccc(C(=O)NCCCN4CCCC4)c3)CC2)c1 | 211 | 0.053 | 4140 | 722 (≈ 369 µg/mL) | microsomal CLint [4]: 35 µL/min/mg |
| CCOc1cccc(C(=O)NC2CC3(CCNCC3)c3ccccc32)c1 (stereo not drawn) | – | – | – | – | Activity [9]: Active |
| Cc1ccccc1-c1cc(C(=O)NCC(Cc2ccccc2)CN2CCCC2)c2cn[nH]c2n1 (stereo not drawn) | 3600 | – | – | – | – |
| Cc1ccccc1-c1cc(C(=O)NCCCN(C)C)c2cn[nH]c2n1 | > 61000 | – | – | – | – |
| Cc1ccccc1-c1cc(C(=O)NCCCN2CCCC2)c2c(C3CC3)n[nH]c2n1 | 13300 | – | – | – | – |
| CCc1ccccc1-c1cc(C(=O)NCCCN2CCCC2)c2cn[nH]c2n1 | 8400 | – | – | – | – |
| O=C(NCCCN1CCCC1)c1cc(-c2ccccc2N2CCN(CCc3ccc(Cl)c(Cl)c3)CC2)nc2[nH]ncc12 | 65 | < 0.01 | 549 | 174 (≈ 106 µg/mL) | microsomal CLint [10]: > 300 µL/min/mg; logD [11]: > 3.5 |
| CCn1cncc1CN1CCc2[nH]c(=O)cc(-c3ccc(Cl)cc3)c2C1 | – | – | – | – | Activity [9]: Active |
| O=C(NCCCN1CCCC1)c1cccc(-c2ccccc2N2CCN(CCc3ccc(Cl)cc3)CC2)c1 | 114 | 0.012 | 3120 | 332 (≈ 176 µg/mL) | microsomal CLint [4]: 30 µL/min/mg |
